From ChEMBL document CHEMBL1138349 (J Med Chem, 2007) come the findings set out here.

SMILES strings stand for the structures.

The target in data set [1] is T1, Muscarinic acetylcholine receptor M1 (Homo sapiens, UniProt P11229).
T1 sequence (P11229 whole entry): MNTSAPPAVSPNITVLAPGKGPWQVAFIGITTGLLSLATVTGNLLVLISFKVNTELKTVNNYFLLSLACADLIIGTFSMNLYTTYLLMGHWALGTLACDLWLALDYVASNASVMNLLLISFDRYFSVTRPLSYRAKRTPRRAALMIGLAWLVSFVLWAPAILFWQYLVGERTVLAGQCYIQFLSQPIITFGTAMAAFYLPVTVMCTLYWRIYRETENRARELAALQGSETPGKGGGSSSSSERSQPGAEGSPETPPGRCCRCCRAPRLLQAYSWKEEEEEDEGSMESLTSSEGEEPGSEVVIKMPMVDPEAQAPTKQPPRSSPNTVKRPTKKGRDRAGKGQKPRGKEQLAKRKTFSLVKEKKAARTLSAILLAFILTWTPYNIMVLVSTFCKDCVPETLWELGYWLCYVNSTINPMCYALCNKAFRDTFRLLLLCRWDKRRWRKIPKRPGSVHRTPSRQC
As to the kind of experiment: Displacement of [N-methyl-3H]scopolamine from human recombinant muscarinic M1 receptor expressed in CHO cells. It counts as cell-based.

A further data set has as its target hERG (KCNH2) (Homo sapiens, UniProt Q12809). Kind of data set: Inhibition of human hERG current at 1 uM.
Data set [2] in a line: Clearance in rat at 5 mg/kg, po and 5 mg/kg, iv. The format is ADME, organism-based. Conditions: in vivo.
Data set [3] in a line: Volume of distribution at steady state in rat at 5 mg/kg, po and 5 mg/kg, iv. It counts as ADME, organism-based. Conditions: in vivo, read-out: Vdss.
Data set [4] can be described thus: Total mean residence time in rat at 5 mg/kg, po. It counts as ADME, organism-based. On the set-up: dose 5 mg/kg, route oral. The note with it: in vivo.
Data set [5] can be described thus: Half life in rat at 5 mg/kg, po. The format is ADME, organism-based. On the set-up: dose 5 mg/kg, route oral. The note with it: in vivo.
A short description of data set [6]: Oral bioavailability in rat at 5 mg/kg. The format is ADME, organism-based. Conditions: in vivo.
Data set [7] in a line: Clearance in cynomolgus monkey at 5 mg/kg, po and 1.5 mg/kg, iv. It counts as ADME, organism-based, Macaca fascicularis. Conditions: in vivo.
Data set [8] in a line: Volume of distribution at steady state in cynomolgus monkey at 5 mg/kg, po and 1.5 mg/kg, iv. It counts as ADME, organism-based, Macaca fascicularis. Conditions: in vivo, read-out: Vdss.
Data set [9] in a line: Total mean residence time in cynomolgus monkey at 5 mg/kg, po. It counts as ADME, organism-based, Macaca fascicularis. The arrangement: dose 5 mg/kg, route oral. The note with it: in vivo.
A short description of data set [10]: Half life in cynomolgus monkey at 5 mg/kg, po. It counts as ADME, organism-based, Macaca fascicularis. The arrangement: dose 5 mg/kg, route oral. Conditions: in vivo.
Data set [11] is described as follows: Oral bioavailability in cynomolgus monkey at 5 mg/kg. The format is ADME, organism-based, Macaca fascicularis. Conditions: in vivo.
A further data set deals with Rattus norvegicus. As to the kind of experiment: Inhibition of plasma DPP4 activity in Han Wistar rat at 1 mg/kg, po after 7 hrs. The note with it: read-out: Inhibition.
The next data set deals with Canis familiaris. As to the kind of experiment: Inhibition of plasma DPP4 activity in Beagle dog at 1 mg/kg, po after 7 hrs. Conditions: Canis lupus familiaris, read-out: Inhibition.
Another data set has as its system Rhesus monkey. Kind of data set: Inhibition of plasma DPP4 activity in rhesus monkey at 1 mg/kg, po after 7 hrs. The note with it: Macaca mulatta, read-out: Inhibition.
Data set [12] can be described thus: Aqueous solubility at pH 7.4. The format is physicochemical. The note with it: buffer. A digest of the protocol:
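Solubility was measured in aqueous medium at physiological pH 7.4, using a crystalline modification of the free base.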

A short description of data set [13]: Distribution coefficient, log D at pH 7.4. The format is physicochemical. Conditions: octanol/water.
Data set [14] can be described thus: Dissociation constant, pKa corresponding to the protonation of the quinazoline. It counts as physicochemical.
The subject of data set [15] is Mus musculus. As to the kind of experiment: Reduction in plasma glucose excursion in db/db C57BL/KSJ mouse at 0.1 mg/kg, po by oral glucose tolerance test. The note with it: read-out: Inhibition.
The subject of data set [16] is Mus musculus. Kind of data set: Reduction in plasma glucose excursion in db/db C57BL/KSJ mouse at 1 mg/kg, po by oral glucose tolerance test. Conditions: read-out: Inhibition.
Data set [17] deals with Mus musculus. Kind of data set: Inhibition of plasma DPP4 activity in db/db C57BL/KSJ mouse at 1 mg/kg, po after 30 mins of glucose administration. The note with it: 0.5 h, read-out: Inhibition.
A short description of data set [18]: Dissociation constant, pKa corresponding to the protonation of the primary amino group. It counts as physicochemical.

hERG (KCNH2), sequence (Q12809 whole entry): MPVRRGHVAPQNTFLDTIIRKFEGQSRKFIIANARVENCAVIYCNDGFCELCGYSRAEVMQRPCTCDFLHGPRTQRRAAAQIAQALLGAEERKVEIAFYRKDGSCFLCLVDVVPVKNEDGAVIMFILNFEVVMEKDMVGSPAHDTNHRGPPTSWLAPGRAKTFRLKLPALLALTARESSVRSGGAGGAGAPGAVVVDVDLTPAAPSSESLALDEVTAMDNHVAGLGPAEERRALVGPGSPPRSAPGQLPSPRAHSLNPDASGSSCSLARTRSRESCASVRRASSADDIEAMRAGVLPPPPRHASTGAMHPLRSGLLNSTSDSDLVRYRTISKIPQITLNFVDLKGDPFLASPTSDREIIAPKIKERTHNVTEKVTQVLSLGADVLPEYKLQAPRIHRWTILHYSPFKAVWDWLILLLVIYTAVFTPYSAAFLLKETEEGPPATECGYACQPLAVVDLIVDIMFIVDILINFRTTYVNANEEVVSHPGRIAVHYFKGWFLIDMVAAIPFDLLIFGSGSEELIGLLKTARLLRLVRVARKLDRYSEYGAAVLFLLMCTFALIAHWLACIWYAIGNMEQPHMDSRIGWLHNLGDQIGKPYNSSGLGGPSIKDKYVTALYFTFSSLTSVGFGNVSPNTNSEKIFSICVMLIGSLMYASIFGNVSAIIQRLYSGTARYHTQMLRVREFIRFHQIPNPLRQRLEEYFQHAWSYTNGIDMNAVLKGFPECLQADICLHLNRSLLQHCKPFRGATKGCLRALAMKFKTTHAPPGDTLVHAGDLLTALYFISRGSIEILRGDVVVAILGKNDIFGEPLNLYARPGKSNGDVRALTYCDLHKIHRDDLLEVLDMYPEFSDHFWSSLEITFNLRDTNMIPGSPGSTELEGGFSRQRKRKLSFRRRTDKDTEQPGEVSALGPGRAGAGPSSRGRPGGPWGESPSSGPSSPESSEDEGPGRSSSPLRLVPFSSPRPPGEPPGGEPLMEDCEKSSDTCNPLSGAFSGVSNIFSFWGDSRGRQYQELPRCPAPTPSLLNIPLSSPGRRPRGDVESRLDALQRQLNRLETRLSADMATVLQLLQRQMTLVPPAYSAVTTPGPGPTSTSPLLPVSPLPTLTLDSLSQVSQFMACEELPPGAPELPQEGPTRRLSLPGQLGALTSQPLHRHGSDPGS

For the molecule `CC(C)=CCn1c(N2CCC[C@H](N)C2)nc2c1c(=O)n(CC(=O)c1ccccc1)c(=O)n2C`, the IC50 in [1] is 50 nM.

In the case of `CC#CCn1c(N2CCC[C@@H](N)C2)nc2c1c(=O)n(CC(=O)c1ccccc1)c(=O)n2C`, the IC50 in [1] came to 6160 nM.

In the case of `CC#CCn1c(N2CCC[C@H](N)C2)nc2c1c(=O)n(CC(=O)c1ccccc1)c(=O)n2C`, the IC50 in [1] is 1130 nM.

`CC#CCn1c(N2CCC[C@@H](N)C2)nc2c1c(=O)n(CC(=O)c1ccccc1OCC(=O)NC)c(=O)n2C`: at hERG (KCNH2), the residual activity at 1 µM was 88%. In [1], the IC50 worked out at 1170 nM.

Regarding `CC(C)=CCn1c(N2CCC[C@@H](N)C2)nc2c1c(=O)n(CC(=O)c1ccccc1)c(=O)n2C`, the IC50 in data set [1] was determined as 25 nM.

In the case of `CC#CCn1c(N2CCC[C@@H](N)C2)nc2c1c(=O)n(Cc1nc(C)cc3ccccc13)c(=O)n2C`, the residual activity at 1 µM at hERG (KCNH2) is 78%. Moreover, the IC50 in [1] came to 430 nM.

`CC(C)=CCn1c(N2CCC[C@H](N)C2)nc2c1c(=O)n(Cc1nccc3ccccc13)c(=O)n2C` showed a residual activity at 1 µM at hERG (KCNH2) of 51%. For the same molecule, in data set [1], the IC50 is 26 nM.

`CC#CCn1c(N2CCC[C@@H](N)C2)nc2c1c(=O)n(Cc1ccc(OC)cc1)c(=O)n2C` had a residual activity at 1 µM at hERG (KCNH2) of 51%. Also, in data set [1], the IC50 turned out to be 518 nM.

As for `CC(C)=CCn1c(N2CCC[C@@H](N)C2)nc2c1c(=O)n(Cc1nccc3ccccc13)c(=O)n2C`, the residual activity at 1 µM on hERG (KCNH2) was determined as 51%. In data set [1], the IC50 stood at 5 nM.

For the molecule `CC#CCn1c(N2CCC[C@@H](N)C2)nc2c1c(=O)n(Cc1nc(C)c3ccccc3n1)c(=O)n2C` [LINAGLIPTIN], the half-maximal inhibitory concentration (IC50) in [1] is 295 nM. For the same molecule, the clearance in data set [2] was 37.3 mL/min/kg; in data set [7] it was 15.8 mL/min/kg. The Vd in data set [3] worked out at 5.4 L/kg; in data set [8] it was 15.8 L/kg. Also, the results for the mean residence time MRT in data set [4] and in data set [9] were 14.3 h and 17.4 h, respectively. The figures for the half-life in data set [5] and in [10] were 35.9 h and 41.4 h, respectively. In addition, the bioavailability in [6] amounted to 50.7%; in data set [11], 50.1%. The inhibition in vivo at 1 mg/kg was > 70% in the data set with Rattus norvegicus; > 70% in the data set on Canis familiaris; > 70% in the data set with Rhesus monkey; 66% in the data set with Mus musculus [16]; 76% in the data set with Mus musculus [17]. In data set [12], the solubility was > 5000 µg/mL. The same molecule gave a logD in [13] of 0.4. The pKa in data set [14] is 1.9; in data set [18], 8.6. Moreover, the inhibition in vivo at 0.1 mg/kg in the data set with Mus musculus [15] was determined as 15%.

As a reminder, the IC50 is the midpoint of a concentration-inhibition curve. One may read the residual activity as the signal under treatment as a percentage of the control signal. One may read the MRT as a mean duration of stay, worked out from the concentration-time curve. By half-life is commonly meant the time in which the quantity being followed falls by half. As usually defined, the bioavailability is the share of a dose that reaches the circulation, judged against a reference dose that is usually intravenous. The term solubility denotes the concentration that dissolves in the medium under given conditions. One may read the logD as the decadic logarithm of the distribution of all forms, ionised or not, between an organic phase and buffer at a given pH. Broadly, the pKa is the pH at which an ionisable group is half protonated.
